Source: ChEMBL document CHEMBL4007453, “Identification of Non-Nucleoside Inhibitors of the Respiratory Syncytial Virus Polymerase Complex” (J Med Chem, 2017)
pEC50: −log10 of the molar value.

Legend:
[1] = Inhibition of recombinant Respiratory syncytial virus-A2-L19F RNA-dependent RNA polymerase complex D489E mutant transfected with firefly luciferase gene at SMASh domain in human BEAS2B cells infected with Respiratory syncytial virus-A2-L19F assessed as reduction in viral replication measured after […] by bioluminescence assay; format: cell-based; conditions: human respiratory syncytial virus, A2-L19F, BEAS-2B
Outline: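 BEAS-2B cells (1.5×10^4/well) received 3-fold serial compound dilutions prepared in three repeats (top concentration 10 µM) and were infected with firefly-luciferase/SMASh reporter RSV-A2-L19F D489E (MOI 0.1). Luminescence was converted to % inhibition against four-replicate positive and negative controls per plate. EC50 came from four-parameter variable-slope regression.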

[2] = Selectivity index, ratio of CC50 for human BEAS2B cells to EC50 for inhibition of recombinant mkate-tagged-Respiratory syncytial virus-A2-L19F RNA-dependent RNA polymerase complex D489E mutant in human BEAS2B cells infected with Respiratory syncytial virus-A2-L19F; format: toxicity, cell-based; conditions: read-out: Ratio CC50/EC50
Outline: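 SI is CC50/EC50 in BEAS-2B cells. EC50 came from reporter RSV dose-response, 3-fold dilutions, top 10 µM. […] Both values from four-parameter variable-slope regression.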

BEAS-2B = test: Cytotoxicity against human BEAS2B cells after 48 hrs by PrestoBlue staining based fluorescence assay; format: cell-based
Outline: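 Uninfected BEAS-2B cells were exposed to compound for 48 h at 37°C. PrestoBlue was added and incubated 90 min at 37°C, then fluorescence was read (ex 560 nm, em 590 nm). Cytotoxic was defined as metabolic activity <70% of vehicle control. Highest concentration assessed for cytotoxicity was 90 µM, and CC50 came from four-parameter variable slope regression.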

`Cc1ccoc1C(=O)N1CCn2nc(C(=O)Nc3ccccc3)cc2C1` gave a pEC50 [1] of under 5.00.

`Cc1ccoc1C(=O)N1CCCn2nc(CNc3ccccc3)cc2C1` showed a pEC50 [1] of 6.30, a selectivity ratio [2] of 20 and a CC50 (BEAS-2B) of 10 µM.

Molecule `O=C(Nc1ccccc1)c1cc2n(n1)CCCN(C(=O)c1occc1Cl)C2` has a pEC50 [1] of 6.12, a selectivity ratio [2] of 39 and a CC50 (BEAS-2B) of 30 µM.

In the case of `COc1cccc(NC(=O)c2cc3n(n2)CCCN(C(=O)c2occc2C)C3)c1`, the pEC50 [1] was 6.27, the selectivity ratio [2] was 56 and the CC50 (BEAS-2B) was 30 µM.

`Cc1cc(C)c(C(=O)N2CCCn3nc(C(=O)Nc4ccccc4)cc3C2)o1` gave a pEC50 [1] of 6.02 and a CC50 (BEAS-2B) of 2.6 µM.

Molecule `O=C(Nc1ccccc1)c1cc2n(n1)CCCN(C(=O)c1ccco1)C2` has a pEC50 [1] of 5.15.

`O=C(Nc1ccccc1)c1cc2n(n1)CCCN(C(=O)c1occ3c1CCC3)C2` gave a pEC50 [1] of 5.00 and a CC50 (BEAS-2B) of 10 µM.

With `Cc1ccoc1C(=O)N1CCCn2cc(C(=O)Nc3ccccc3)cc2C1` the pEC50 [1] was 5.50, the selectivity ratio [2] was over 28 and the CC50 (BEAS-2B) was over 90 µM.

In the case of `Cc1ccccc1NC(=O)c1cc2n(n1)CCCN(C(=O)c1occc1C)C2`, the pEC50 [1] was 6.85, the selectivity ratio [2] was 8 and the CC50 (BEAS-2B) was 1.1 µM.

With `Cc1ccsc1C(=O)N1CCCn2nc(C(=O)Nc3ccccc3)cc2C1` the pEC50 [1] was under 5.00.

In the case of `Cc1ccoc1C(=O)N1CCCn2nc(C(=O)Nc3cncnc3)cc2C1`, the pEC50 [1] was under 5.00.

`Cc1ccoc1C(=O)N1CCCn2nc(C(=O)Nc3cccc(F)c3)cc2C1` showed a pEC50 [1] of 6.68, a selectivity ratio [2] of 143 and a CC50 (BEAS-2B) of 30 µM.

In the case of `Cc1ccoc1C(=O)N1CCCn2nc(NS(=O)(=O)c3ccccc3)cc2C1`, the pEC50 [1] was under 5.00.

Molecule `O=C(Nc1ccccc1)c1cc2n(n1)CCCN(C(=O)c1ccncn1)C2` has a pEC50 [1] of under 5.00.

Molecule `Cc1ccoc1CN1CCCn2nc(C(=O)Nc3ccccc3)cc2C1` has a pEC50 [1] of under 5.00.

Work on `Cc1ccoc1C(=O)N1CCCn2nc(C(=O)Nc3ccc(F)cc3)cc2C1` yielded a pEC50 [1] of 6.48, a selectivity ratio [2] of 273 and a CC50 (BEAS-2B) of 90 µM.

For `COc1ccc(NC(=O)c2cc3n(n2)CCCN(C(=O)c2occc2C)C3)cc1`, the pEC50 [1] was 6.49, the selectivity ratio [2] was 281 and the CC50 (BEAS-2B) was 90 µM.

Molecule `Cc1ccoc1C(=O)N1CCCn2nc(C(=O)Nc3ccncn3)cc2C1` has a pEC50 [1] of 5.82, a selectivity ratio [2] of 11 and a CC50 (BEAS-2B) of 16.6 µM.

Molecule `O=C(Nc1ccccc1)c1cc2n(n1)CCCN(C(=O)c1occc1C(F)(F)F)C2` has a pEC50 [1] of 5.27, a selectivity ratio [2] of 6 and a CC50 (BEAS-2B) of 30 µM.

With `Cc1ccoc1C(=O)N1CCCn2nc(C(=O)Nc3ccc(F)cc3F)cc2C1` the pEC50 [1] was 7.22, the selectivity ratio [2] was 83 and the CC50 (BEAS-2B) was 5 µM.

Work on `Cc1ccoc1C(=O)N1CCCn2nc(S(=O)(=O)Nc3ccccc3)cc2C1` yielded a pEC50 [1] of under 5.00.

`Cc1coc(C(=O)N2CCCn3nc(C(=O)Nc4ccccc4)cc3C2)c1` gave a pEC50 [1] of under 5.00.

For `Cc1ccc(C(=O)N2CCCn3nc(C(=O)Nc4ccccc4)cc3C2)o1`, the pEC50 [1] was under 5.00.

Work on `CCc1ccoc1C(=O)N1CCCn2nc(C(=O)Nc3ccccc3)cc2C1` yielded a pEC50 [1] of 6.14, a selectivity ratio [2] of 14 and a CC50 (BEAS-2B) of 10 µM.

`Cc1ccoc1C(=O)N1CCCn2nc(C(=O)NCc3ccccc3)cc2C1` showed a pEC50 [1] of 5.92, a selectivity ratio [2] of 42 and a CC50 (BEAS-2B) of 50 µM.

`Cc1cc[nH]c1C(=O)N1CCCn2nc(C(=O)Nc3ccccc3)cc2C1` gave a pEC50 [1] of under 5.00.

Work on `Cc1c(C(=O)N2CCCn3nc(C(=O)Nc4ccccc4)cc3C2)oc2ccccc12` yielded a pEC50 [1] of 5.00.

Work on `Cc1cc(C(=O)N2CCCn3nc(C(=O)Nc4ccccc4)cc3C2)oc1C` yielded a pEC50 [1] of under 5.00.

Work on `Cc1coc(C(=O)N2CCCn3nc(C(=O)Nc4ccccc4)cc3C2)c1C` yielded a pEC50 [1] of 5.65, a selectivity ratio [2] of 13 and a CC50 (BEAS-2B) of 30 µM.

`O=C(Nc1ccccc1)c1cc2n(n1)CCCN(C(=O)c1occc1-c1ccccc1)C2` showed a pEC50 [1] of under 5.00.

Work on `Cc1ccn(C)c1C(=O)N1CCCn2nc(C(=O)Nc3ccccc3)cc2C1` yielded a pEC50 [1] of under 5.00.

Molecule `Cc1ccoc1C(=O)N1CCCn2nc(NC(=O)c3ccccc3)cc2C1` has a pEC50 [1] of under 5.00.

`O=C(Nc1ccccc1)c1cc2n(n1)CCCN(S(=O)(=O)c1ccco1)C2` showed a pEC50 [1] of under 5.00.

`Cc1cccc(NC(=O)c2cc3n(n2)CCCN(C(=O)c2occc2C)C3)c1` gave a pEC50 [1] of 6.55, a selectivity ratio [2] of 12 and a CC50 (BEAS-2B) of 3.3 µM.
